The subject of assay [1] is RAW264.7. As to the kind of experiment: Antiinflammatory activity in mouse RAW264.7 cells assessed as inhibition of LPS-induced nitric oxide production treated 2 hrs before LPS challenge measured after 18 hrs by griess reaction. Format: functional, cell-based. Put shortly:
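RAW 264.7 cells seeded at 1 × 10^5 per well in 24-well plates in RPMI 1640 with 10% heat-inactivated FBS, grown 24 h. Pretreated 2 h with compounds (40, 20, 10, 5, 2.5 µM; DMSO ≤0.1% final), then stimulated with LPS 2 µg/mL for 18 h. Nitrite measured. Mean ± SD.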
On the technique in general: The Griess reaction detects nitrite, a stable product of nitric oxide.

In assay [2] the test system is RAW264.7. As to the kind of experiment: Antiinflammatory activity in mouse RAW264.7 cells assessed as inhibition of LPS-induced TNFalpha production treated 2 hrs before LPS challenge measured after 24 hrs by ELISA. Format: functional, cell-based. The settings on record: in the assay text read “measured after 18 hrs” for “measured after 24 hrs”. Put shortly: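 RAW 264.7 cells (RPMI 1640, 10% heat-inactivated FBS, 37 °C, 5% CO2) seeded in 24-well plates, grown 24 h, then exposed to compounds (100, 50, 25, 12.5, 6.25 µM) and LPS as for the nitrite assay. TNF-α in medium measured by mouse ELISA kit. Data as mean ± SD.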
(An ELISA detects its analyte on a solid surface through an enzyme-linked reagent.)

Molecules are shown by their SMILES.

As usually defined, the IC50 is the concentration that gives 50% inhibition. Take `CO[C@@H]1O[C@@H]([C@H](O)C(C)(C)O)C[C@H]1[C@H]1CC[C@]2(C)C3=CC[C@H]4C(C)(C)C(=O)CC[C@]4(C)[C@H]3CC[C@@]12C`: the IC50 is 29.4 µM in the assay with RAW264.7 [1] and 54.6 µM in the assay on RAW264.7 [2].
The corresponding values for `CC(=O)O[C@@H]1CC[C@]2(C)[C@H]3CC[C@]4(C)C(=CC[C@@H]4[C@H]4CO[C@H](C(C)(C)O)[C@H](O)C4)[C@]3(C)[C@H](O)C[C@H]2C1(C)C` are greater than 50 µM and 73.5 µM.
The corresponding values for `CC(=O)O[C@@H]1CC[C@]2(C)[C@H]3CC[C@]4(C)C(=CC[C@@H]4[C@H]4COC(C)(C)[C@@H](O)[C@H](O)C4)[C@]3(C)[C@H](O)C[C@H]2C1(C)C` [CHISIAMOL B] are 16.5 µM and greater than 100 µM.
The corresponding values for `CC(=O)O[C@@H]1CC[C@]2(C)[C@H]3CC[C@]4(C)C(=CC[C@@H]4[C@H]4COC(C)(C)[C@@H](O)[C@H](O)C4)[C@]3(C)[C@H](OC(C)=O)C[C@H]2C1(C)C` [CHISIAMOL C] are 8.7 µM and greater than 100 µM.
`CO[C@@H]1O[C@@H]([C@H](O)C(C)(C)O)C[C@H]1[C@H]1CC=C2[C@]3(C)[C@H](O)C[C@H]4C(C)(C)[C@H](OC(C)=O)CC[C@]4(C)[C@H]3CC[C@]21C` [CHISIAMOL D]: the IC50 in the assay with RAW264.7 [1] was 6.5 µM; in the assay with RAW264.7 [2], greater than 100 µM.
The corresponding values for `CO[C@H]1O[C@@H]([C@H](O)C(C)(C)O)C[C@H]1[C@H]1CC=C2[C@]3(C)[C@H](O)C[C@H]4C(C)(C)[C@H](OC(C)=O)CC[C@]4(C)[C@H]3CC[C@]21C` [CHISIAMOL E] are 8.9 µM and greater than 100 µM.
The corresponding values for `CC(=O)O[C@@H]1CC[C@]2(C)[C@H]3CC[C@]4(C)C(=CC[C@@H]4[C@H]4CO[C@](O)(C(C)(C)O)[C@H](O)C4)[C@]3(C)[C@H](OC(C)=O)C[C@H]2C1(C)C` [CHISOPANIN A] are 5.4 µM and 26.9 µM.
The corresponding values for `CC(=O)O[C@@H]1CC[C@]2(C)[C@H]3CC[C@]4(C)C(=CC[C@@H]4[C@H]4CO[C@](O)(C(C)(C)O)[C@H](O)C4)[C@]3(C)[C@H](O)C[C@H]2C1(C)C` [CHISOPANIN B] are 7.9 µM and 30.7 µM.
As for `C=C(C)[C@@H](O)[C@H]1C[C@@H]([C@H]2CC=C3[C@]4(C)[C@H](O)C[C@H]5C(C)(C)[C@H](OC(C)=O)CC[C@]5(C)[C@H]4CC[C@]32C)[C@H](OC)O1` [CHISOPANIN C], the results for the IC50 in the assay with RAW264.7 [1] and with RAW264.7 [2] were 40 µM and greater than 100 µM, respectively.
As to `C=C(C)[C@@H](O)[C@H]1C[C@@H]([C@H]2CC=C3[C@]4(C)[C@H](O)C[C@H]5C(C)(C)[C@H](OC(C)=O)CC[C@]5(C)[C@H]4CC[C@]32C)[C@H](OCC)O1` [CHISOPANIN D], the IC50 was greater than 50 µM in the assay with RAW264.7 [1] and greater than 100 µM in the assay with RAW264.7 [2].
The corresponding values for `CO[C@@H]1O[C@@H]([C@H](O)C(C)(C)OC)C[C@H]1[C@H]1CC=C2[C@]3(C)[C@H](O)C[C@H]4C(C)(C)[C@H](OC(C)=O)CC[C@]4(C)[C@H]3CC[C@]21C` [CHISOPANIN E] are 6.2 µM and greater than 100 µM.
The corresponding values for `CO[C@H]1O[C@@H]([C@H](O)C(C)(C)OC)C[C@H]1[C@H]1CC=C2[C@]3(C)[C@H](O)C[C@H]4C(C)(C)[C@H](OC(C)=O)CC[C@]4(C)[C@H]3CC[C@]21C` [CHISOPANIN F] are 6.9 µM and greater than 100 µM.
The corresponding values for `CCO[C@@H]1O[C@@H]([C@H](O)C(C)(C)O)C[C@H]1[C@H]1CC=C2[C@]3(C)[C@H](O)C[C@H]4C(C)(C)[C@H](OC(C)=O)CC[C@]4(C)[C@H]3CC[C@]21C` [CHISOPANIN G] are 5.4 µM and greater than 100 µM.
On to `CCO[C@H]1O[C@@H]([C@H](O)C(C)(C)O)C[C@H]1[C@H]1CC=C2[C@]3(C)[C@H](O)C[C@H]4C(C)(C)[C@H](OC(C)=O)CC[C@]4(C)[C@H]3CC[C@]21C` [CHISOPANIN H], for which the half-inhibitory concentration (IC50) was greater than 50 µM in the assay with RAW264.7 [1] and greater than 100 µM in the assay with RAW264.7 [2].
The corresponding values for `CCOC(C)(C)[C@@H](O)[C@H]1C[C@@H]([C@H]2CC=C3[C@]4(C)[C@H](O)C[C@H]5C(C)(C)[C@H](OC(C)=O)CC[C@]5(C)[C@H]4CC[C@]32C)[C@H](OC)O1` [CHISOPANIN I] are 5.3 µM and greater than 100 µM.
The corresponding values for `CCOC(C)(C)[C@@H](O)[C@H]1C[C@@H]([C@H]2CC=C3[C@]4(C)[C@H](O)C[C@H]5C(C)(C)[C@H](OC(C)=O)CC[C@]5(C)[C@H]4CC[C@]32C)[C@@H](OC)O1` [CHISOPANIN J] are 12.3 µM and greater than 100 µM.
The corresponding values for `CC(=O)O[C@@H]1CC[C@]2(C)[C@H]3CC[C@]4(C)C(=CC[C@H]4C4=CC(C(O)C(C)(C)O)OC4=O)[C@]3(C)[C@H](O)C[C@H]2C1(C)C` (stereo partly specified) [CHISOPANIN K] are 33.4 µM and 47.4 µM.
As to `C[C@@H]1C[C@H]2[C@@H]3CCC4=CC(=O)C=C[C@]4(C)[C@@]3(F)[C@@H](O)C[C@]2(C)[C@@]1(O)C(=O)CO` [DEXAMETHASONE], the IC50 with RAW264.7 [1] amounted to 0.86 µM.
Regarding `O=c1c(-c2ccc(O)cc2)coc2cc(O)cc(O)c12` [GENISTEIN], the half-maximal inhibitory concentration (IC50) in the assay with RAW264.7 [2] turned out to be 19.1 µM.

The record behind these values is ChEMBL document CHEMBL1667862, “Chisopanins A-K, 11 new protolimonoids from Chisocheton paniculatus and their anti-inflammatory activities” (Bioorg Med Chem, 2011).
